Publication PMC7388746 (Toxicon : official journal of the International Society on …, 2020)
Positions of bridges follow the written chain, without caps; N, C: chain ends. Residues, ends and D or L forms follow the SMILES beside them.

Assays:
TRPV1 [1] = details: cited from earlier work
TRPV1 [2] = details: animal studies, ref Kaszas et al., 2012, Lebovitz et al.; cited from earlier work
[3] = biological target: T1, TRPV1 channels expressed in HEK293T cells (murine TRPV1, E571A, C-terminal eYFP) (Mus musculus, UniProt Q704Y3, E571A); test: Inside-out patch-clamp of TRPV1, intracellular perfusion; assay type: cell-based
T1 sequence (Q704Y3 whole entry E571A, the tested form may be a part): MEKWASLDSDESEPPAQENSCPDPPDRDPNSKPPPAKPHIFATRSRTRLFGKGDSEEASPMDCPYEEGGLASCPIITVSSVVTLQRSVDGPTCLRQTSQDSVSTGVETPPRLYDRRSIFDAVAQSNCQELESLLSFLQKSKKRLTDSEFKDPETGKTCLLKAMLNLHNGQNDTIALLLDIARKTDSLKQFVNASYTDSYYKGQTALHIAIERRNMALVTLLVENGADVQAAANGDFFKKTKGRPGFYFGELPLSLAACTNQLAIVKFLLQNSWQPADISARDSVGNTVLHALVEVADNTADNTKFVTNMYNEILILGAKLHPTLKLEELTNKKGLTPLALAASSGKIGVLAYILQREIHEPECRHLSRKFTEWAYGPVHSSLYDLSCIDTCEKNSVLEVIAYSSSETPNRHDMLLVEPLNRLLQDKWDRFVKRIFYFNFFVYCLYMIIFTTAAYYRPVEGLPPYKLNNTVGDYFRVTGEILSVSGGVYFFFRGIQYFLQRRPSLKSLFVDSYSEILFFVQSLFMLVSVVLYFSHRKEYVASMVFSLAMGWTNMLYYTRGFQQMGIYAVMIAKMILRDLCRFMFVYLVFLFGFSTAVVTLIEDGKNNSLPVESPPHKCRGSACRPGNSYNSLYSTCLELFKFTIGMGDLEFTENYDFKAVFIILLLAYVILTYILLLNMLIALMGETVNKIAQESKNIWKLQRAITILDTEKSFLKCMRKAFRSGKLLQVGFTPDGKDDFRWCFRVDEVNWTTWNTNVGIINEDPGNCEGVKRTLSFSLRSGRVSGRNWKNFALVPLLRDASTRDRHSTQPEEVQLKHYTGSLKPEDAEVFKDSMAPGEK

[4] = biological target: T1, TRPV1 channels expressed in HEK293T cells (murine TRPV1, E571A, C-terminal eYFP); test: Patch-clamp activation of TRPV1, extracellular perfusion; assay type: cell-based
TRPV2 = test: Whole-cell patch-clamp of TRPV2; assay type: cell-based; details: n = 4
Outline: (§1)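 Channels transiently expressed in HEK293T cells (DMEM, 10% FBS, 37 °C, 5% CO2; Lipofectamine 3000) and recorded 24–48 h after transfection. Whole-cell, ~4 MΩ pipettes, 60% series-resistance compensation. Bath and pipette: 130 mM NaCl, 10 mM glucose, 0.2 mM EDTA, 3 mM HEPES pH 7.2. Sampled 10 kHz, filtered 2.9 kHz, 22 °C, rapid gravity perfusion. Mean ± SEM.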

TRPV3 = test: Whole-cell patch-clamp of TRPV3; assay type: cell-based; details: n = 4
Outline: as §1

[5] = biological target: T1, TRPV1 channels expressed in HEK293T cells (murine TRPV1, E571A, C-terminal eYFP); test: TRPV1 desensitization on prolonged application and recovery; assay type: cell-based; details: RhTx2 300 μM vs RhTx 10 μM
[6] = biological target: T1, TRPV1 channels expressed in HEK293T cells (murine TRPV1, E571A, C-terminal eYFP); test: Single-channel recording of TRPV1; assay type: cell-based; details: outside-out; 300 μM RhTx2, on first perfusion

Q: For `CC[C@H](C)[C@H](NC(=O)[C@@H]1CSSC[C@@H]2NC(=O)[C@H]([C@@H](C)O)NC(=O)[C@H](C(C)C)NC(=O)CNC(=O)[C@H](CC(N)=O)NC(=O)[C@@H](NC(=O)[C@@H]3CCCN3C(=O)[C@H](CC(N)=O)NC(=O)[C@H](CC(N)=O)NC(=O)[C@@H](N)CC(C)C)CSSC[C@H](NC(=O)[C@H](CCCNC(=N)N)NC(=O)[C@H](Cc3ccc(O)cc3)NC(=O)CNC(=O)[C@H](CO)NC(=O)[C@@H]3CCCN3C2=O)C(=O)N[C@@H](CO)C(=O)N[C@@H]([C@@H](C)CC)C(=O)N[C@@H](C(C)C)C(=O)N[C@@H](CC(=O)O)C(=O)N[C@@H](CCCCN)C(=O)N[C@@H](CCC(N)=O)C(=O)N1)C(=O)N[C@@H](CCCCN)C(=O)N[C@@H](CCCCN)C(=O)N[C@@H](CCC(=O)O)C(=O)O` [RhTx] (H-LNNPCNGVTCPSGYRCSIVDKQCIKKE-OH; disulfide 5-16, 10-23; N-terminus and C-terminus assumed), which “mechanism of TRPV1 desensitization, literature (in words)” value (TRPV1 [1]; ref Yang et al., 2015, Luo et al., 2019) is on record?
A: mechanistically similar to the heat desensitization

Q: What about the “TRPV1 activation, literature (in words)” value (TRPV1 [1]; ref Yang et al., 2015) of the same molecule?
A: strongly activates TRPV1

Q: What about the “binding site on TRPV1, literature (in words)” value (TRPV1 [1]; ref Yang et al., 2015) of the same molecule?
A: binds to the outer pore region above the pore helix

Q: With `CCOC(=O)C1=C(c2ccccc2)NC(C)=C(C(=O)SCCOC)C1CC` (stereo not drawn) [MRS1477] as the molecule, how does the “TRPV1 allosteric modulation, literature (in words)” value (TRPV1 [1]; ref Kaszas et al., 2012, Lebovitz et al.) read?
A: positively and allosterically modulate the ligand activation of TRPV1

Q: What about the “analgesic effect and side effects, literature (in words)” value (TRPV1 [2]) of the same molecule?
A: analgesic effects without side effects such as hyperthermia

Q: Which “TRPV1 activation by intracellular application (in words)” value [3] does the source give for `COc1cc(CNC(=O)CCCC/C=C/C(C)C)ccc1O` [capsaicin] here?
A: robustly activated

Q: With `Oc1cc2c(cc1O)CN(C(=S)NCCc1ccc(Cl)cc1)CCC2` [capsazepine] as the molecule, how does the “block of RhTx2 activation of TRPV1 (in words)” value [4] read?
A: cannot be blocked

Q: What about the “mode of inhibition vs capsaicin, literature (in words)” value (TRPV1 [1]; ref Cao et al., 2013, Yang et al., 2015) of the same molecule?
A: competitive inhibitor

Q: Which results are given for `CC[C@H](C)[C@H](NC(=O)[C@@H]1CSSC[C@@H]2NC(=O)[C@H]([C@@H](C)O)NC(=O)[C@H](C(C)C)NC(=O)CNC(=O)[C@H](CC(N)=O)NC(=O)[C@@H](NC(=O)[C@@H]3CCCN3C(=O)[C@H](CC(N)=O)NC(=O)[C@H](CC(N)=O)NC(=O)[C@H](CC(C)C)NC(=O)[C@H](Cc3ccc(O)cc3)NC(=O)[C@H](CCCCN)NC(=O)[C@H](CO)NC(=O)[C@@H](N)CC(N)=O)CSSC[C@H](NC(=O)[C@H](CCCNC(=N)N)NC(=O)[C@H](Cc3ccc(O)cc3)NC(=O)CNC(=O)[C@H](CO)NC(=O)[C@@H]3CCCN3C2=O)C(=O)N[C@@H](CO)C(=O)N[C@@H]([C@@H](C)CC)C(=O)N[C@@H](C(C)C)C(=O)N[C@@H](CC(=O)O)C(=O)N[C@@H](CCCCN)C(=O)N[C@@H](CCC(N)=O)C(=O)N1)C(=O)N[C@@H](CCCCN)C(=O)N[C@@H](CCCCN)C(=O)N[C@@H](CCC(=O)O)C(=O)O` [RhTx2] (H-NSKYLNNPCNGVTCPSGYRCSIVDKQCIKKE-OH; disulfide 9-20, 14-27; N-terminus and C-terminus assumed)?
A: change in EC50, RhTx2 vs RhTx (fold) ([4]; EC50 of RhTx2 relative to RhTx, apparent binding affinity much lower): ~100 fold; selectivity (in words) ([4]; TRPV1 vs TRPV2 and TRPV3, whole-cell, n = 4 per channel): selective for TRPV1 channel; TRPV1 activation (in words) ([4]; perfused from extracellular side, whole-cell recording, HEK293T): robustly activated TRPV1; current activation in TRPV2 compared with TRPV1 (in words) (TRPV2): much smaller; current activation in TRPV3 compared with TRPV1 (in words) (TRPV3): much smaller; steady state open probability in the desensitized state (in words) [5]: significantly lower than that of RhTx; initial single-channel opening (in words) [6]: strong channel opening
